The values that follow come from ChEMBL document CHEMBL1153564 (Antimicrob Agents Chemother, 2008).

Converted amounts (≈) assume the structure as drawn. The source made the active and inactive calls. The calls are words filed in the database; no cut-off is given here. Starred links: 1 amine or outer side, 2 acyl side, 3 side chain; linkers in the order of their positions; H or OH if unused. Positions of bridges follow the written chain, without caps; N, C: chain ends. Non-standard residues stand in square brackets, D forms with d. Residues, ends and D or L forms follow the SMILES beside them. *: point of attachment. pTerphenylCO(4''-OnC5H11) = CCCCCOc1ccc(-c2ccc(-c3ccc(C(=O)*)cc3)cc2)cc1; Orn(4R-OH,5R-OH) = O=C([C@H](C[C@@H](O)[C@@H](O)N[*:3])N[*:1])[*:2]; hTyr(3S-OH,4S-OH) = N[C@H](C(=O)O)[C@H](O)[C@@H](O)c1ccc(O)cc1; Pro(3S-OH,4S-Me) = C[C@H]1CN[C@H](C(=O)O)[C@H]1O; Hyp = O=C(O)[C@@H]1C[C@@H](O)CN1

The test system of data set [1] is Nakaseomyces glabratus. Briefly: Antifungal activity against Candida glabrata 5376 infected in neutropenic ICR/Swiss mouse candidiasis model assessed as prolongation of fungal growth suppression at 20 mg/kg, ip administered 2 hrs postinfection as single dose by time-kill assay. In kind it is functional. The note with it: route intraperitoneal. In outline: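 Neutropenic mice were infected i.v. and 2 h later given a single i.p. dose (1.25, 5 or 20 mg/kg). Groups of three treated and three control mice were killed at intervals over 96 h, and kidney CFU were counted on SDA (limit 100 CFU/ml). The post-antifungal effect is t − c: the time for a 1 log10 CFU/kidney increase once serum levels fall below the MIC in treated mice, minus the same time in controls.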

Data set [2] has as its system Nakaseomyces glabratus. Briefly: Antifungal activity against Candida glabrata 35315 assessed as complete growth inhibition after 24 hrs by CLSI end point method. To be noted: Nakaseomyces glabratus, 35315, 24 h. In kind it is functional. In outline:
(§1)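 Two end points were read against the drug-free control well: partial growth inhibition (the CLSI end point) and complete inhibition. Run in duplicate on four separate occasions; the value is the mean. Drug stock was made in DMSO and diluted in 0.9% NaCl.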

Data set [3] has as its system Candida albicans. Briefly: Antifungal activity against Candida albicans K-1 infected in neutropenic ICR/Swiss mouse candidiasis model assessed as dose required to maintain […] of 3.81 +/- 0.33 log10CFU per kidney administered intraperitoneally every 24 hrs up to 4 days measured per 24 hrs. Format: functional. In outline:
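Neutropenic mice (cyclophosphamide sc 150 mg/kg day −4, 100 mg/kg day −1 and day +2) infected iv via tail vein, 2 h before therapy. Drug given ip in 0.2 ml, diluted from DMSO stock in 0.9% NaCl, q24h for 4 days over five dose levels (0.078–20 mg/kg/24 h), 3 mice per regimen. Kidney CFU on SDA. Static dose taken from a sigmoid Emax (Hill) fit.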

The subject of data set [4] is Nakaseomyces glabratus. Kind of data set: Antifungal activity against Candida glabrata 33609 assessed as complete growth inhibition after 24 hrs by CLSI end point method. In kind it is functional. To be noted: Nakaseomyces glabratus, 33609, 24 h. In outline: (§2)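 CLSI M27-A2 broth dilution. Two end points read against the drug-free control well: partial inhibition (CLSI end point) and complete inhibition. Run in duplicate on four separate occasions; value is the mean. Drug stock in DMSO, diluted in 0.9% NaCl.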

For data set [5], the system named is Candida albicans. Briefly: Antifungal activity against Candida albicans after 24 hrs by broth microdilution method. Format: functional. A general note: In broth dilution the organism is exposed to a series of concentrations in liquid medium.
In data set [6] the test system is Candida albicans. Kind of data set: Antifungal activity against Candida albicans K-1 infected in neutropenic ICR/Swiss mouse candidiasis model assessed as dose required to maintain […] of 3.90 +/- 0.15 log10CFU per kidney administered intraperitoneally every 16 hrs up to 4 days measured per 96 hrs. In kind it is functional. In outline: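 Neutropenic mice were infected iv with C. albicans K-1 2 h before therapy. Total doses of 1.25, 5, 20, 80 and 320 mg/kg/96 h were split into 1, 2, 4 or 6 ip doses (q96h, q48h, q24h, q16h), three mice per regimen. Effect is the log10 CFU/kidney relative to untreated controls at 96 h. Static and 1-log doses were taken from a Hill model fit.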

In data set [7] the test system is Candida albicans. Briefly: Antifungal activity against Candida albicans K-1 infected in neutropenic ICR/Swiss mouse candidiasis model assessed as suppression of fungal regrowth at 5 mg/kg, ip administered 2 hrs postinfection as single dose by time-kill assay. Format: functional, organism-based. Set-up: dose 5 mg/kg. In outline:
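Single ip dose (20, 5 or 1.25 mg/kg) given 2 h after iv infection of neutropenic mice with K-1. Three treated and three control mice were sampled at intervals over 96 h for kidney CFU. PAFE is the time for treated burden to rise 1 log10 after serum levels fall below MIC, minus the same time in controls. Free drug was taken as 1%.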

Data set [8] concerns Nakaseomyces glabratus. Kind of data set: Antifungal activity against Candida glabrata 570 infected in neutropenic ICR/Swiss mouse candidiasis model assessed as fungal count per kidney administered 2 hrs postinfection measured up to 48 hrs. Format: functional. In outline:
(§3)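 Female ICR/Swiss mice (23–27 g) made neutropenic with cyclophosphamide s.c. (150 mg/kg day −4, 100 mg/kg day −1, 100 mg/kg day +2). Infected by tail vein with 0.1 ml inoculum (~6.1 log10 CFU/ml). Kidneys of untreated mice were homogenised and plated on SDA for 24 h at 35°C. Growth over 48 h is given as log10 CFU/kidney.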

Data set [9] has as its system Serum. Briefly: Fraction unbound in Candida albicans K-1 infected neutropenic ICR/Swiss mouse serum at 20 mg/kg, ip administered 2 hrs postinfection as single dose measured after 12 hrs. To be noted: in vivo. In kind it is ADME, organism-based. Set-up: dose 20 mg/kg, route intraperitoneal.
Data set [10] relates to Serum. Kind of data set: Fraction unbound in Candida albicans K-1 infected neutropenic ICR/Swiss mouse serum at 5 mg/kg, ip administered 2 hrs postinfection as single dose. In kind it is ADME, organism-based. Set-up: dose 5 mg/kg, route intraperitoneal. To be noted: in vivo.
In data set [11] the test system is Candida albicans. Kind of data set: Antifungal activity against Candida albicans 98-17 infected in neutropenic ICR/Swiss mouse candidiasis model assessed as dose required for 1-log10 reduction in […] per kidney administered intraperitoneally every 24 hrs up to 4 days measured per 24 hrs. Format: functional. In outline:
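Neutropenic mice (cyclophosphamide sc on days −4, −1 and +2) were infected iv 2 h before therapy. Five total doses from 0.078 to 20 mg/kg/24 h were given ip q24h for 4 days, three mice per regimen. Kidney CFU were measured at the end of therapy. Static and 1-log-kill doses were derived from a Hill sigmoid dose-effect fit.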

The test system of data set [12] is Nakaseomyces glabratus. Briefly: Antifungal activity against Candida glabrata 34341 infected in neutropenic ICR/Swiss mouse candidiasis model assessed as dose required to maintain […] of 1.83 +/- 0.54 log10CFU per kidney administered intraperitoneally every 24 hrs up to 4 days measured per 24 hrs. In kind it is functional.
Data set [13] deals with Nakaseomyces glabratus. Kind of data set: Antifungal activity against Candida glabrata 33616 infected in neutropenic ICR/Swiss mouse candidiasis model assessed as fungal count per kidney administered 2 hrs postinfection measured up to 48 hrs. Format: functional. In outline:
as §3

Data set [14] has as its system Candida albicans. Briefly: Antifungal activity against Candida albicans 580 assessed as complete growth inhibition after 24 hrs by CLSI end point method. Format: functional. To be noted: Candida albicans, 580, 24 h. In outline:
as §2

Data set [15] deals with Nakaseomyces glabratus. Briefly: Antifungal activity against Candida glabrata 5376 infected in neutropenic ICR/Swiss mouse candidiasis model assessed as dose required for 1-log10 reduction in […] per kidney administered intraperitoneally every 24 hrs up to 4 days measured per 24 hrs. In kind it is functional. In outline: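 Neutropenic mouse disseminated candidiasis, with i.p. therapy starting 2 h after i.v. infection. Five total doses of 0.078–20 mg/kg/24 h were given q24h for 4 days, three mice per dose. Kidney CFU were counted at the end and compared with untreated controls. The dose giving a 1 log10 CFU/kidney reduction was derived from the sigmoid Hill dose–effect model.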

In data set [16] the test system is Nakaseomyces glabratus. Briefly: Antifungal activity against Candida glabrata 5592 infected in neutropenic ICR/Swiss mouse candidiasis model assessed as fungal count per kidney administered 2 hrs postinfection measured up to 48 hrs. In kind it is functional. In outline:
as §3

Data set [17] deals with Nakaseomyces glabratus. Kind of data set: Antifungal activity against Candida glabrata 570 assessed as complete growth inhibition after 24 hrs by CLSI end point method. In kind it is functional. To be noted: Nakaseomyces glabratus, 570, 24 h. In outline:
as §1

Data set [18] concerns Nakaseomyces glabratus. Briefly: Antifungal activity against Candida glabrata 5376 infected in neutropenic ICR/Swiss mouse candidiasis model assessed as dose required for 1-log10 reduction in […] per kidney administered intraperitoneally once every 96 hrs measured per 96 hrs. In kind it is functional. In outline:
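Neutropenic ICR/Swiss mice infected i.v. with the strain; therapy began 2 h later. Total doses of 1.25–320 mg/kg/96 h were given i.p. as 1, 2, 4 or 6 doses (q96h, q48h, q24h, q16h), three mice per regimen. Kidney CFU were counted after 4 days. Effect is the change from untreated controls at the end of therapy.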

Consider `CCCCCOc1ccc(-c2ccc(-c3ccc(C(=O)N[C@H]4C[C@@H](O)[C@@H](O)NC(=O)[C@@H]5[C@@H](O)[C@@H](C)CN5C(=O)[C@H]([C@@H](C)O)NC(=O)[C@H]([C@H](O)[C@@H](O)c5ccc(O)cc5)NC(=O)[C@@H]5C[C@@H](O)CN5C(=O)[C@H]([C@@H](C)O)NC4=O)cc3)cc2)cc1` [ANIDULAFUNGIN] ({pTerphenylCO(4''-OnC5H11)}-[Orn(4R-OH,5R-OH)]T[Hyp][hTyr(3S-OH,4S-OH)]T[Pro(3S-OH,4S-Me)]; lactam 1-C), for which the Activity in [1] came to 67 h; in data set [3], 1.25 mg/kg; in [6], 16.5 mg/kg; in data set [11] it was 1.95 mg/kg; in data set [12] it was 6.9 mg/kg; in [15] it was 7.5 mg/kg. Further, the Activity in [18] is 16.6 mg/kg. Also, the MIC (commonly the lowest concentration that inhibits growth of the organism) amounted to 1 µg/mL (≈ 0.877 µM) in [2], 0.12 µg/mL (≈ 0.105 µM) in data set [4], 0.03 µg/mL (≈ 0.0263 µM) in data set [14] and 0.12 µg/mL (≈ 0.105 µM) in [17]. For the same compound, in data set [5], the MIC90 (in general, an inhibitory concentration at the 90% level, which refers to growth in some studies and to a panel of isolates in others) was 0.06 µg/mL (≈ 0.0526 µM). Further, in data set [7], the result was Active. Besides, the log10cfu was 2.45 in data set [8], 1.81 in data set [13] and 2.1 in data set [16]. Besides, the Fu in [9] and in data set [10] was 1% each time.
